Measured values reported in ChEMBL document CHEMBL5376013, “Design, synthesis and biological evaluation of novel morpholinopyrimidine-5-carbonitrile derivatives as dual PI3K/mTOR inhibitors” (RSC Med Chem, 2024).

Assays:
Assay type in all cases: functional
Settings in all cases: read-out: GI
HL-60 = assay: Antitumor activity against human HL-60 cells assessed as growth inhibition at 10 uM relative to control
In short: (§1)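 After drug addition, plates were incubated 48 h at 37 °C under 5% CO2. Adherent cells were fixed with cold TCA (10% final, 60 min, 4 °C) and suspension cells with 16% final TCA. Staining used 0.4% SRB in 1% acetic acid, solubilized in 10 mM trizma, read at A515. Percent growth was calculated from time-zero, control and treated absorbances.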

RPMI-8226 = assay: Antitumor activity against human RPMI-8226 cells assessed as growth inhibition at 10 uM relative to control; in short: as §1
SR = assay: Antitumor activity against human SR cells assessed as growth inhibition at 10 uM relative to control
In short: (§2)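 Drug exposure 48 h at 37 °C, 5% CO2. Adherent cells fixed with cold TCA (10% final), suspension cells with TCA (16% final). Stained with 0.4% SRB in 1% acetic acid, dissolved in 10 mM Tris, A515. Growth relative to time-zero and untreated control.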

EKVX = assay: Antitumor activity against human EKVX cells assessed as growth inhibition at 10 uM relative to control; in short: as §1
HOP-62 = assay: Antitumor activity against human HOP-62 cells assessed as growth inhibition at 10 uM relative to control; in short: as §1
HOP-92 = assay: Antitumor activity against human HOP-92 cells assessed as growth inhibition at 10 uM relative to control; in short: as §1
NCI-H226 = assay: Antitumor activity against human NCI-H226 cells assessed as growth inhibition at 10 uM relative to control; in short: as §1
NCI-H23 = assay: Antitumor activity against human NCI-H23 cells assessed as growth inhibition at 10 uM relative to control; in short: as §1
NCI-H322M = assay: Antitumor activity against human NCI-H322M cells assessed as growth inhibition at 10 uM relative to control; in short: as §1
NCI-H460 = assay: Antitumor activity against human NCI-H460 cells assessed as growth inhibition at 10 uM relative to control; in short: as §1
NCI-H522 = assay: Antitumor activity against human NCI-H522 cells assessed as growth inhibition at 10 uM relative to control; in short: as §1
COLO 205 = assay: Antitumor activity against human COLO 205 cells assessed as growth inhibition at 10 uM relative to control; in short: as §1
HCC 2998 = assay: Antitumor activity against human HCC 2998 cells assessed as growth inhibition at 10 uM relative to control; in short: as §1
HCT-116 = assay: Antitumor activity against human HCT-116 cells assessed as growth inhibition at 10 uM relative to control; in short: as §1
HT-29 = assay: Antitumor activity against human HT-29 cells assessed as growth inhibition at 10 uM relative to control; in short: as §1
KM12 = assay: Antitumor activity against human KM12 cells assessed as growth inhibition at 10 uM relative to control; in short: as §1
SW-620 = assay: Antitumor activity against human SW-620 cells assessed as growth inhibition at 10 uM relative to control; in short: as §2
SF-268 = assay: Antitumor activity against human SF-268 cells assessed as growth inhibition at 10 uM relative to control; in short: as §1
SF-295 = assay: Antitumor activity against human SF-295 cells assessed as growth inhibition at 10 uM relative to control; in short: as §1
SF-539 = assay: Antitumor activity against human SF-539 cells assessed as growth inhibition at 10 uM relative to control; in short: as §1
SNB-19 = assay: Antitumor activity against human SNB-19 cells assessed as growth inhibition at 10 uM relative to control; in short: as §2
SNB-75 = assay: Antitumor activity against human SNB-75 cells assessed as growth inhibition at 10 uM relative to control; in short: as §2
U-251 = assay: Antitumor activity against human U-251 cells assessed as growth inhibition at 10 uM relative to control; in short: as §2
Malme-3M = assay: Antitumor activity against human Malme-3M cells assessed as growth inhibition at 10 uM relative to control; in short: as §1
M14 = assay: Antitumor activity against human M14 cells assessed as growth inhibition at 10 uM relative to control; in short: as §1
MDA-MB-435 = assay: Antitumor activity against human MDA-MB-435 cells assessed as growth inhibition at 10 uM relative to control; in short: as §1
SK-MEL-2 = assay: Antitumor activity against human SK-MEL-2 cells assessed as growth inhibition at 10 uM relative to control; in short: as §1
SK-MEL-28 = assay: Antitumor activity against human SK-MEL-28 cells assessed as growth inhibition at 10 uM relative to control; in short: as §2
SK-MEL-5 = assay: Antitumor activity against human SK-MEL-5 cells assessed as growth inhibition at 10 uM relative to control; in short: as §2
UACC-257 = assay: Antitumor activity against human UACC-257 cells assessed as growth inhibition at 10 uM relative to control; in short: as §2
UACC-62 = assay: Antitumor activity against human UACC-62 cells assessed as growth inhibition at 10 uM relative to control; in short: as §2
IGROV-1 = assay: Antitumor activity against human IGROV-1 cells assessed as growth inhibition at 10 uM relative to control; in short: as §1
OVCAR-4 = assay: Antitumor activity against human OVCAR-4 cells assessed as growth inhibition at 10 uM relative to control; in short: as §1
OVCAR-5 = assay: Antitumor activity against human OVCAR-5 cells assessed as growth inhibition at 10 uM relative to control; in short: as §1
NCI/ADR-RES = assay: Antitumor activity against human NCI-ADR-RES cells assessed as growth inhibition at 10 uM relative to control; in short: as §1
SK-OV-3 = assay: Antitumor activity against human SK-OV-3 cells assessed as growth inhibition at 10 uM relative to control; in short: as §2
786-0 = assay: Antitumor activity against human 786-0 cells assessed as growth inhibition at 10 uM relative to control; in short: as §1
A498 = assay: Antitumor activity against human A498 cells assessed as growth inhibition at 10 uM relative to control; in short: as §1
CAKI-1 = assay: Antitumor activity against human CAKI-1 cells assessed as growth inhibition at 10 uM relative to control; in short: as §1
RXF 393 = assay: Antitumor activity against human RXF 393 cells assessed as growth inhibition at 10 uM relative to control; in short: as §1
SN12C = assay: Antitumor activity against human SN12C cells assessed as growth inhibition at 10 uM relative to control; in short: as §2
TK-10 = assay: Antitumor activity against human TK-10 cells assessed as growth inhibition at 10 uM relative to control; in short: as §2
UO-31 = assay: Antitumor activity against human UO-31 cells assessed as growth inhibition at 10 uM relative to control; in short: as §2
MDA-MB-231 = assay: Antitumor activity against human MDA-MB-231 cells assessed as growth inhibition at 10 uM relative to control; in short: as §1
Hs-578T = assay: Antitumor activity against human Hs-578T cells assessed as growth inhibition at 10 uM relative to control; in short: as §1
T47D = assay: Antitumor activity against human T47D cells assessed as growth inhibition at 10 uM relative to control; in short: as §2

Measured: inhibition of growth at 10 µM

N#Cc1c(-c2ccc(Cl)cc2)[nH]c(=S)[nH]c1=O
10.2%: UO-31
14.7%: SNB-75
33.4%: OVCAR-5
< 1%: all other assays above
